Experimental findings from ChEMBL document CHEMBL1806486, “Discovery and evaluation of 3-phenyl-1H-5-pyrazolylamine-based derivatives as potent, selective and efficacious inhibitors of FMS-like tyrosine kinase-3 (FLT3)” (Bioorg Med Chem, 2011) are described below.

The subject of one series is MV4-11. In words: Antiproliferation activity against FLT3/ITD harboring human MV4-11 cells after 72 hrs by MTS method. It is filed as functional. Conditions: MV4-11, 72 h. In general terms: Formazan colour is commonly taken as a measure of viable cells.
The nature of series [1]: Antiproliferation activity against human RS4:11 cells expressing wild type FLT3 after 72 hrs by MTS method. It is filed as functional. Conditions: RS4-11, 72 h.
Another series concerns K562. In words: Antiproliferation activity against human K562 cells expressing wild type BCR/ABL after 72 hrs by MTS method. In kind it is functional. Conditions: K562, 72 h.
The test system of a further series is U-937. In words: Antiproliferation activity against human FLT3 gene-deficient U937 cells after 72 hrs by MTS method. It is filed as functional. Conditions: U-937, 72 h.
In another series the test system is MOLT-4. In words: Antiproliferation activity against human MOLT4 after 72 hrs by MTS method. It is filed as functional. Conditions: MOLT-4, 72 h.
The next series has as its target T1, Aurora kinase A (Homo sapiens, UniProt O14965).
T1 sequence (O14965 whole entry): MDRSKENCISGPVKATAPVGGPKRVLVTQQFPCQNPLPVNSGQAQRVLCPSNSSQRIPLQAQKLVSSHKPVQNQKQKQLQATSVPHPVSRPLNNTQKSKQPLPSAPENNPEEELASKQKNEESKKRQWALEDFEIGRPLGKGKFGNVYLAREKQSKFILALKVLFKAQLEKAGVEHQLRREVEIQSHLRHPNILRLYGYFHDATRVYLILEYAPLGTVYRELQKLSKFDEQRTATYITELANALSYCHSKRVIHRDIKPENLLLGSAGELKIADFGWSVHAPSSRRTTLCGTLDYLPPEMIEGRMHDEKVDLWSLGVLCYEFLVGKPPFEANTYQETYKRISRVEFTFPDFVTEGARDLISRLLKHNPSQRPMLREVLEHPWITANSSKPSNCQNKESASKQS
In words: Inhibition of recombinant GST-tagged Aurora A expressed in Sf9 insect cells after 90 mins by Kinase-Glo assay. The gist of the method:
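GST-Aurora A kinase domain (S123–S401, 150 ng) from Sf9 cells. Buffer was 50 mM Tris-HCl pH 7.4 with 10 mM NaCl, 10 mM MgCl2, 0.01% BSA and 1 mM DTT. Kinase-Glo Plus was added for 20 min at 25 °C before the luminescence read.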

Series [2] has as its target T2, Vascular endothelial growth factor receptor 2 (Homo sapiens, UniProt P35968). In words: Inhibition of recombinant GST-tagged VEGFR2 expressed in Sf9 insect cells after 120 mins by Kinase-Glo assay. It is filed as cell-based.
The target in series [3] is T3, Vascular endothelial growth factor receptor 1 (Homo sapiens, UniProt P17948). In words: Inhibition of recombinant GST-tagged VEGFR1 expressed in Sf9 insect cells after 120 mins by Kinase-Glo assay. In a few lines: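 GST-VEGFR1 (R781–I1338) or GST-VEGFR2 (V789–V1356) kinase domain, 50–100 ng, from Sf9 cells. Read-out was Kinase-Glo Plus luminescence.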
In a further series the test system is MOLM-13. In words: Antiproliferation activity against human MOLM13 cells expressing FLT3 mutation assessed as cell viability after 72 hrs by MTS method. In kind it is functional. Conditions: MOLM-13, 72 h.
Series [4] concerns the target T4, Receptor-type tyrosine-protein kinase FLT3 (Homo sapiens, UniProt P36888).
T4 sequence (P36888 whole entry): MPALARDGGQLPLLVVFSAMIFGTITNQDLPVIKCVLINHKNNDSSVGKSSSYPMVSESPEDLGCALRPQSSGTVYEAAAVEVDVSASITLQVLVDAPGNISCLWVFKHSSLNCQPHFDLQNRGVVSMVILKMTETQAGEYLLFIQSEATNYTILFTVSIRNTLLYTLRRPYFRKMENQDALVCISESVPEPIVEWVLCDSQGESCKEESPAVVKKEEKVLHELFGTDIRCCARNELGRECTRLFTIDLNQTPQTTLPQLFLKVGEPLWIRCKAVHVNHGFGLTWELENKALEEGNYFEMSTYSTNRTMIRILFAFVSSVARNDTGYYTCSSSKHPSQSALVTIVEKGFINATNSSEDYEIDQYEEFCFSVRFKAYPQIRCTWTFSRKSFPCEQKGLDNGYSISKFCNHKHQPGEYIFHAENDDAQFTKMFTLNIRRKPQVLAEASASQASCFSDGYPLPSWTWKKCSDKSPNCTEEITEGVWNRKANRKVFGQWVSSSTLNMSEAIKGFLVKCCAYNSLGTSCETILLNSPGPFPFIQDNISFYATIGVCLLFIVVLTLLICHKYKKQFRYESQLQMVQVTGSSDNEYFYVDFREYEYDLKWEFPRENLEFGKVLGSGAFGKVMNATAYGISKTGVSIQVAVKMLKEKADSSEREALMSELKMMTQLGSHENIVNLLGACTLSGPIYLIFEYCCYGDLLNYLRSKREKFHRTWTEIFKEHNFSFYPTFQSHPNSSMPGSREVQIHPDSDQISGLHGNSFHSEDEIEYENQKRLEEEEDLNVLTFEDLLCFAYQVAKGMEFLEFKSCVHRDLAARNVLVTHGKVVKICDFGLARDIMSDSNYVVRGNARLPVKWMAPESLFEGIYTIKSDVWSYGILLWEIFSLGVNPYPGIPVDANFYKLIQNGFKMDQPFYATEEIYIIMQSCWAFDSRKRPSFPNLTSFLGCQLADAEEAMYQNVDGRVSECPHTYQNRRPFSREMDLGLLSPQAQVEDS
In words: Inhibition of GST-tagged FLT3 expressing wild type kinase domain expressed in Sf9 insect cells after 4 hrs by Kinase-Glo assay.

The nature of series [5]: Ratio GI50 for human MOLM13 cells to IC50 for GST-tagged FLT3 expressing wild type kinase domain. It is filed as functional, MOLM-13.
Series [6] has as its target Aurora kinase A (Homo sapiens) (UniProt O14965). In words: Inhibition of recombinant GST-tagged Aurora A expressed in Sf9 insect cells at 1 uM after 90 mins by Kinase-Glo assay.
The target of series [7] is T3, Vascular endothelial growth factor receptor 1. In words: Inhibition of recombinant GST-tagged VEGFR1 expressed in Sf9 insect cells at 1 uM after 120 mins by Kinase-Glo assay.
Series [8] concerns the target T2, Vascular endothelial growth factor receptor 2. In words: Inhibition of recombinant GST-tagged VEGFR2 expressed in Sf9 insect cells at 1 uM after 120 mins by Kinase-Glo assay.
The nature of series [9]: AUC (0 to infinity) in Sprague-Dawley rat at 5 mg/kg, iv. In kind it is ADME, organism-based. Further details: time infinity, dose 5 mg/kg, route intravenous. Conditions: plasma.
The nature of series [10]: Clearance in Sprague-Dawley rat at 5 mg/kg, iv. In kind it is ADME, organism-based. On the set-up: dose 5 mg/kg, route intravenous. Conditions: in vivo.
The nature of series [11]: Volume of distribution at steady state in Sprague-Dawley rat at 5 mg/kg, iv. It is filed as ADME, organism-based. On the set-up: dose 5 mg/kg, route intravenous. Conditions: in vivo, read-out: Vdss.
Series [12] can be described thus: Half life in Sprague-Dawley rat at 5 mg/kg, iv. In kind it is ADME, organism-based. On the set-up: dose 5 mg/kg, route intravenous. Conditions: in vivo.
The subject of series [13] is Mus musculus. In words: Toxicity in athymic nu/nu nude mouse assessed as lethality at 50 mg/kg, iv for continuous 5 days. In kind it is organism-based. On the set-up: dose 50 mg/kg, route intravenous. Conditions: in vivo, 120 h.
Series [14] has as its system Mus musculus. In words: Toxicity in normal mouse assessed as reduction of body weight at 50 mg/kg, iv for continuous 5 days. Conditions: in vivo, 120 h.

pIC50: −log10 of the molar value.

T3 sequence (P17948 whole entry, the tested form may be a part): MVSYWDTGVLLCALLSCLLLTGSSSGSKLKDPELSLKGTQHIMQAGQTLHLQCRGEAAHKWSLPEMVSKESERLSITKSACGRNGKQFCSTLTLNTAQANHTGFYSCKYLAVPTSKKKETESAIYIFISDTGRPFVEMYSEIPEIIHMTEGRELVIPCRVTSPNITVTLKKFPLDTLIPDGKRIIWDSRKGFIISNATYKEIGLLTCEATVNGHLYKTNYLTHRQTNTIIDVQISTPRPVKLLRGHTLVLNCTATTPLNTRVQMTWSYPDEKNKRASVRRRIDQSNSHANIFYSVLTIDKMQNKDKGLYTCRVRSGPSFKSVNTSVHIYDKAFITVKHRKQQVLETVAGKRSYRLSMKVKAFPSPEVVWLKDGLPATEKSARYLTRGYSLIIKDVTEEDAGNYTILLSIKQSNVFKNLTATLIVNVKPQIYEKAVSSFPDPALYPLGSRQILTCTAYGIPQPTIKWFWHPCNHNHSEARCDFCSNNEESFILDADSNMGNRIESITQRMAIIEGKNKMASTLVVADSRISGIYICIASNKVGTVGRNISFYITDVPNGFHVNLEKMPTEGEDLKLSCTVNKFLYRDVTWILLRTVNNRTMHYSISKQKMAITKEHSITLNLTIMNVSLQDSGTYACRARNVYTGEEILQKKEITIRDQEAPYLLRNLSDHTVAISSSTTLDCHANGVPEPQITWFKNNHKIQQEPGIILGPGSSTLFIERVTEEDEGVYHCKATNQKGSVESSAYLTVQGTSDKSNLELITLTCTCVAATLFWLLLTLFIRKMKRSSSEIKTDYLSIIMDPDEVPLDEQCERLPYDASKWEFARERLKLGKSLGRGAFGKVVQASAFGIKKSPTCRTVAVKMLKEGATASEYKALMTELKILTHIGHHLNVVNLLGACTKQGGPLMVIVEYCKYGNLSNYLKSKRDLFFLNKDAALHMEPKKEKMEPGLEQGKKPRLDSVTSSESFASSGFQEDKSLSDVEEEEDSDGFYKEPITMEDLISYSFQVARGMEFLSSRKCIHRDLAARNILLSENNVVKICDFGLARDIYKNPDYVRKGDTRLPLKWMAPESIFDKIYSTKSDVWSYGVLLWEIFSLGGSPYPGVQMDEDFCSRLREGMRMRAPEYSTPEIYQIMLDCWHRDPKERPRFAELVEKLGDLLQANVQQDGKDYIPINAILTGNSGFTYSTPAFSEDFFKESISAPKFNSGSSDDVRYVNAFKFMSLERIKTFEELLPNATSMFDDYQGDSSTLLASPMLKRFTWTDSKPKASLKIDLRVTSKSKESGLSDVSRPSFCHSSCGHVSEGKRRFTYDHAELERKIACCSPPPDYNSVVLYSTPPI
T2 sequence (P35968 whole entry, the tested form may be a part): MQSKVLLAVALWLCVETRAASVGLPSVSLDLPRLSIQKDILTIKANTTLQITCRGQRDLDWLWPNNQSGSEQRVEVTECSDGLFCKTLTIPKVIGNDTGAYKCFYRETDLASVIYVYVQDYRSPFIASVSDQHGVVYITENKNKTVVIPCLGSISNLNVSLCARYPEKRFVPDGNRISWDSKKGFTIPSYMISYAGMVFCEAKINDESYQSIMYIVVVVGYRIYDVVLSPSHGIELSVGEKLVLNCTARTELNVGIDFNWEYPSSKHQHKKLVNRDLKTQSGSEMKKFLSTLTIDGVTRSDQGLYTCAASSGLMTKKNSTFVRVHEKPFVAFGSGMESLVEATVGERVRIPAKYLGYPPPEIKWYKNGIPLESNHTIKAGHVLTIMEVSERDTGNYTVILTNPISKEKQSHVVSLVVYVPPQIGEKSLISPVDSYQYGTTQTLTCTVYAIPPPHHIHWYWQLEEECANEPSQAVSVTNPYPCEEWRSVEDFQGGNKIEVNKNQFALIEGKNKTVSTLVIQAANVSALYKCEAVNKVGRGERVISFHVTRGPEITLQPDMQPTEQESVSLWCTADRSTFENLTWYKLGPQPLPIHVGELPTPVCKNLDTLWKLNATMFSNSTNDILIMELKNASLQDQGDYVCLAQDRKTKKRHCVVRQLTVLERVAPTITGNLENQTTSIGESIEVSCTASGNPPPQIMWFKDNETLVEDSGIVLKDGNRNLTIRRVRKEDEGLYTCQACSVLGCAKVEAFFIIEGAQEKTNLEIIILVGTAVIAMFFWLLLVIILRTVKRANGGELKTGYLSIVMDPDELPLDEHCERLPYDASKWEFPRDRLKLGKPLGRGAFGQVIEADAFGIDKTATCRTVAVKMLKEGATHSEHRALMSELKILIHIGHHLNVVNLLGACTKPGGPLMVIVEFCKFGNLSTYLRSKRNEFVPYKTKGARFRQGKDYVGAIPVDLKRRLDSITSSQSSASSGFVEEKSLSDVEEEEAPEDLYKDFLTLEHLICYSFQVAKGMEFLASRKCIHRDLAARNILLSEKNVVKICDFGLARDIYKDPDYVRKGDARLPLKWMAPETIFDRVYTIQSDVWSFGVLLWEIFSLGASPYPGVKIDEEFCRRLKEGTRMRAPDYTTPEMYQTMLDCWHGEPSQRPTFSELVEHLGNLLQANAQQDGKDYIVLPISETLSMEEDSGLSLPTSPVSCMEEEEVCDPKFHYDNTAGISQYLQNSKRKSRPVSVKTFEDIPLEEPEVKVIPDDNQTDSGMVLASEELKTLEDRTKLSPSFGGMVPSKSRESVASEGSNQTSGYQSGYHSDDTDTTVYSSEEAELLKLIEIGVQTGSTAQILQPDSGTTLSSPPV

With `Cc1ccc(F)c(NC(=O)Nc2ccc(-c3cccc4[nH]nc(N)c34)cc2)c1` [LINIFANIB], the concentration for 50% growth inhibition (GI50) – broadly, the concentration giving 50% growth inhibition – in the series on MV4-11 is 40 nM; in series [1], 9200 nM; with K562 it was > 20000 nM; with U-937, 19000 nM; in the series on MOLT-4 it was 6700 nM.
In the case of `Cc1nc(Nc2cc(-c3cccc(NS(=O)(=O)c4ccccc4)c3)n[nH]2)cc(N2CCC(O)CC2)n1`, the pIC50 – broadly, −log10 of the IC50, conventionally taken in molar units – at Aurora kinase A was 6.27; in series [2] it was < 6.00; in [3], < 6.00; in series [4] it was 8.00. The 50% growth inhibitory concentration (GI50) in the series with MOLM-13 came to 120 nM. The Ratio in series [5] came to 12.
For `Cc1ccc(S(=O)(=O)Nc2cccc(-c3cc(NC(=O)c4ccc(N5CCN(C)CC5)cc4)[nH]n3)c2)cc1`, the pIC50 in series [2] was < 6.00; in series [3], < 6.00; in series [4], 7.82. The GI50 in the series with MOLM-13 worked out at 24 nM. The inhibition (as a rule, the drop in the measured response relative to a control, in per cent) in series [6] is 50%.
With `O=C(Nc1cc(-c2cccc(NS(=O)(=O)c3ccccc3)c2)n[nH]1)c1ccc(CN2CCOCC2)cc1`, the pIC50 was 6.66 on Aurora kinase A, 6.25 in series [2] and 6.46 in series [4]. Further, in the series with MOLM-13, the GI50 came to 67 nM. For the same molecule, the inhibition in series [7] was determined as 52%.
With `Cc1nc(NCCCN2CCOCC2)cc(Nc2cc(-c3cccc(NS(=O)(=O)c4ccccc4)c3)n[nH]2)n1`, the pIC50 at Aurora kinase A is 6.17; in [3], < 6.00; in series [4], 8.00. Further, the GI50 with MOLM-13 was 380 nM. The inhibition in series [8] turned out to be 55%.
Turning to `O=C(Nc1cc(-c2cccc(NS(=O)(=O)c3ccccc3)c2)n[nH]1)c1ccc(OCCN2CCOCC2)cc1`, the pIC50 in series [2] was < 6.00; in series [3] it was < 6.00; in series [4], 7.15. Also, in the series on MOLM-13, the GI50 came to 72 nM. Moreover, in [6], the inhibition was 50%.
As for `Cc1cccc(S(=O)(=O)Nc2cccc(-c3cc(NC(=O)c4ccc(N5CCN(C)CC5)cc4)[nH]n3)c2)c1`, the pIC50 on Aurora kinase A is 6.37; in [2], 7.15; in [3], 6.85; in series [4], 8.15. For the same molecule, in the series with MOLM-13, the GI50 amounted to 16 nM. The AUC(0-inf) (in general, the area under the concentration-time curve extrapolated to infinity) in [9] worked out at 1200 ng·h/mL. For the same molecule, in [10], the clearance (in general, the rate of elimination divided by the concentration) came out at 67.4 mL/min/kg. In series [11], the Vd came to 2.6 L/kg. Further, the half-life (commonly how long it takes for the measured level to halve) in [12] was 1.7 h. Besides, the Activity entry in the series on Mus musculus [13] and with Mus musculus [14] was “Toxic” each time.
On to `Cc1nc(NCCN(C)C)cc(Nc2cc(-c3cccc(NS(=O)(=O)c4ccccc4)c3)n[nH]2)n1`, for which the pIC50 on Aurora kinase A is < 6.00; in series [3] it was < 6.00; in series [4], 7.15. Besides, the GI50 with MOLM-13 came to 180 nM. In addition, in [8], the inhibition turned out to be 55%.
